From ChEMBL document CHEMBL4616672, “Inhibiting Matrix Metalloproteinase-2 Activation by Perturbing Protein-Protein Interactions Using a Cyclic Peptide” (J Med Chem, 2020)
The source made the active and inactive calls. *1 amine or outer side, *2 acyl side, *3 side chain or, on linkers, in order; H or OH if unused. Where a SMILES comes first, the peptide text is derived from it. Bridges are numbered along the chain shown (N, C = ends). Triazole bridges read from a SMILES are 1,4-linked. [ ]: non-standard residue; d: D form. The star is where a group is joined. RhodamineB = CCN(CC)c1ccc2c(-c3ccccc3C(=O)*)c3ccc(=[N+](CC)CC)cc-3oc2c1; Lys(N3) = [N-]=[N+]=NCCCC[C@H](N)C(=O)O; X1 = O=C([C@H](Cc1c[nH]nn1)N[*:1])[*:2]; NMeGABA = CN(CCCC(=O)[*:2])[*:1]; Pra = C#CC[C@H](N)C(=O)O

How the values were obtained:
[1] = molecular target: T1, 72 kDa type IV collagenase (Homo sapiens, UniProt P08253); assay: Binding affinity to N-terminal (His6)-MBP tagged full-length human proMMP2 expressed in Escherichia coli BL21(DE3) RIL assessed as reduction in Rhod-cy(WPHPY binding incubated for 30 mins by fluorescence polarization assay
Summary of the method: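 Competitive fluorescence polarization in PBS. Recombinant tag-free full-length proMMP2 (TEV-cleaved after nickel purification, then ion-exchange and size exclusion) and Rhod-cy(WPHPY) each held at 100 nM, with unlabeled ligand titrated. Read as FP. Triplicate individually prepared samples averaged, reported as mean ± SD. Each experiment repeated at least three times on different days.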

[2] = molecular target: T1, 72 kDa type IV collagenase; assay: Binding affinity to catalytic domain of proMMP2 in human WM115 cells assessed as reduction in TIMP2-mediated inhibition of MMP2 enzyme activity at 0.1 nM to 1 uM incubated for 5 mins using MMP2-specific fluorogenic substrate by fluorescence based assay; format: cell-based
Summary of the method: (§1)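 WM115 serum-free 24 h conditioned medium, concentrated and normalized by BCA. 10 μg protein in TNC buffer (50 mM Tris, 0.15 M NaCl, 10 mM CaCl2, pH 7.5) with compound in PBS, equilibrated 5 min at 37 °C. MMP2-specific fluorogenic substrate (3 μM) added, 20 min at 37 °C, read at Ex 325/Em 393 nm. For the TIMP2 condition, recombinant TIMP2 (10 μL of 1 μg/μL) added to all mixtures. Triplicates, three repeats.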

[3] = molecular target: T1, 72 kDa type IV collagenase; assay: Inhibition of MMP2 in human WM115 cells at 0.1 nM to 1 uM incubated for 5 mins using MMP2-specific fluorogenic substrate by fluorescence based assay; format: cell-based; summary of the method: as §1
[4] = molecular target: T1, 72 kDa type IV collagenase; assay: Binding affinity to hemopexin domain of proMMP2 in human WM115 cells assessed as inhibition of TIMP2-MMP2 interaction using surface immobilized recombinant TIMP incubated for 1 hr by ELISA based competitive binding assay; format: cell-based
Summary of the method: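 His-tagged recombinant TIMP2 (9 pmol/well) captured on Ni-coated wells, blocked with His6 peptide. WM115 serum-free 24 h conditioned medium, concentrated (10 kDa cutoff), mixed with compound in PBS (PBS control) and incubated 1 h at room temperature with shaking. Bound MMP2 detected with anti-MMP2 rabbit mAb, HRP secondary and chemiluminescence. Triplicates averaged, experiment repeated three times.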

[5] = molecular target: T1, 72 kDa type IV collagenase; assay: Binding affinity to of proMMP2 in human WM115 cells assessed as reduction in cell membrane association of proMMP at 10 nM incubated for 15 hrs by immunofluorescence based confocal microscopy
Summary of the method: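 WM115 cells in full medium exposed to 10 nM for 15 h, fixed in 4% paraformaldehyde without permeabilization and blocked in 5% goat serum. Stained overnight at 4 °C with anti-MMP2 (1:500), then Alexa Fluor 594 anti-rabbit (1:2000). Confocal imaging; single-cell intensity quantified over thirty cells per image. Three repeats.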

[6] = test system: Matrix metalloproteinase-2 (Homo sapiens); assay: Inhibition of proMMP2 activation in human WM115 cells assessed as decrease in cell numbers in wound region at 1 nM to 1 uM incubated for 24 hrs by wound-healing scratch assay
[7] = test system: Matrix metalloproteinase-2 (Homo sapiens); assay: Inhibition of proMMP2 activation in human WM115 cells assessed as decrease in cell invasion at 1 nM to 1 uM incubated for 24 hrs by transwell cell invasion assay
[8] = molecular target: T1, 72 kDa type IV collagenase; assay: Inhibition of proMMP2 activation in human WM115 cells assessed as reduction in MMP2 activity at 0.1 nM to 1 uM incubated for 24 hrs using enzyme-specific fluorogenic substrate by fluorescence based assay; format: cell-based
Summary of the method: (§2)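 WM115 cells grown to 80% confluency, then cultured 24 h in serum-free medium containing compound (no-compound control). Medium concentrated and BCA-normalized. 10 μg protein in TNC buffer (pH 7.5) with MMP2- or MMP9-specific fluorogenic substrate (3 μM), incubated 20 min at 37 °C, fluorescence read at Ex 325/Em 393 nm. Triplicates, three repeats.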

[9] = molecular target: Matrix metalloproteinase-9 (Homo sapiens) (UniProt P14780); assay: Inhibition of proMMP9 activation in human WM115 cells assessed as reduction in MMP9 activity at 0.1 nM to 1 uM incubated for 24 hrs using enzyme-specific fluorogenic substrate by fluorescence based assay; format: cell-based; summary of the method: as §2
[10] = molecular target: T1, 72 kDa type IV collagenase; assay: Inhibition of proMMP2 activation in human WM115 cells assessed as reduction in MMP2 activity at 0.1 nM to 1 uM incubated for 24 hrs by gelatin zymography; format: cell-based
Summary of the method: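 WM115 cells (600k per well) seeded 8 h in full medium, then 24 h at 37 °C in serum-free medium with compound. Medium concentrated and normalized to 10 μg/mL protein. Run on 7.5% gelatin gel, washed in Triton X-100 buffer, incubated 20 h at 37 °C in CaCl2/ZnCl2 buffer, then Coomassie stained. Three independent experiments.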

[11] = molecular target: T1, 72 kDa type IV collagenase; assay: Inhibition of proMMP2 activation in human WM115 cells assessed as reduction in MMP2 protein expression incubated for 24 hrs by Western blot analysis; format: cell-based
Summary of the method: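 WM115 cells treated 24 h in serum-free medium with compound (PBS control). Conditioned medium immunoblotted for MMP2 with HRP secondary and chemiluminescent detection. Three independent blots, each with medium from a fresh cell batch.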

[12] = molecular target: T1, 72 kDa type IV collagenase; assay: Binding affinity to […] expressed in Escherichia coli BL21(DE3) RIL incubated for 30 mins by fluorescence polarization assay

Sequence of Matrix metalloproteinase-9 (Homo sapiens) (P14780 whole entry): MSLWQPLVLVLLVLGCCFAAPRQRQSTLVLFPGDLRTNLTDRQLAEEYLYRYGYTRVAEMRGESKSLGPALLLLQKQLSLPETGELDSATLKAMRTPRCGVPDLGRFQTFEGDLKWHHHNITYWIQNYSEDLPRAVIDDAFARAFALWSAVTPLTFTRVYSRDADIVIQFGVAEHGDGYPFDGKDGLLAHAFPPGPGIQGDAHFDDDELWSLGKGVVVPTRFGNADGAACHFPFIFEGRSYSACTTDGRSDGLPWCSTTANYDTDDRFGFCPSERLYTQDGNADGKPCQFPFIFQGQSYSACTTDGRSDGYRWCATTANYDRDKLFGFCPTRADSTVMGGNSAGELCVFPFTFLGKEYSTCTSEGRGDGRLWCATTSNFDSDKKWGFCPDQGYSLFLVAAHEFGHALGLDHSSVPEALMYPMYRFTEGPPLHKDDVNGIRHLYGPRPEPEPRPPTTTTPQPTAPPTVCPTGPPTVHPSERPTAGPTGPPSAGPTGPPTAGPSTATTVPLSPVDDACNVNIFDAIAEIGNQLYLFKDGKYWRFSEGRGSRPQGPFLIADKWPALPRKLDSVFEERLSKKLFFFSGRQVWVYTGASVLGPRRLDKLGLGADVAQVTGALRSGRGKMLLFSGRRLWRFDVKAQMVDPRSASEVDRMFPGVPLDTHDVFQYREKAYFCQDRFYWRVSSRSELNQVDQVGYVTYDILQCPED
T1 sequence (P08253 whole entry): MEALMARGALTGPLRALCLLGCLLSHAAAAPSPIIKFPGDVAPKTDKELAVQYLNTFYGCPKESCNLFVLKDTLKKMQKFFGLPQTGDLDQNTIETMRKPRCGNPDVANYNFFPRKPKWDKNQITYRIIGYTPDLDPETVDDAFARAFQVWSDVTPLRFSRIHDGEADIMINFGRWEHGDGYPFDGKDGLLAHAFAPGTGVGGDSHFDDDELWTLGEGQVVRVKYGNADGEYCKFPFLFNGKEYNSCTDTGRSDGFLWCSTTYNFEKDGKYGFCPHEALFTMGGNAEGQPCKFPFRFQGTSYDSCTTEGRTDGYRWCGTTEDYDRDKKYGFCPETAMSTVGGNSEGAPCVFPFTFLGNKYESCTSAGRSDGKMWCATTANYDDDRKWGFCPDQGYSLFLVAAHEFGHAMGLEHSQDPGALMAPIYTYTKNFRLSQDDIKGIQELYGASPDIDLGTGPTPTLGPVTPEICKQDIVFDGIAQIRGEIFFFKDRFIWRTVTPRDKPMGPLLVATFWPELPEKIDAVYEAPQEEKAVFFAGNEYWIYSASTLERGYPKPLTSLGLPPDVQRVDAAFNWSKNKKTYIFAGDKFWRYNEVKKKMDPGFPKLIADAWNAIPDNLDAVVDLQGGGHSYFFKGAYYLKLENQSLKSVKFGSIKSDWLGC

C[C@@H]1NC(=O)[C@@H](N)Cc2cn(nn2)CCCC[C@@H](C(N)=O)NC(=O)[C@H](Cc2ccc(O)cc2)NC(=O)[C@@H]2CCCN2C(=O)[C@H](Cc2c[nH]cn2)NC(=O)[C@@H]2CCCN2C1=O (H-[Pra]APHPY[Lys(N3)]-NH2; triazole 1-7)
Activity [1]: Active

C[C@@H]1NC(=O)[C@H](Cc2c[nH]c3ccccc23)NC(=O)[C@@H](N)Cc2cn(nn2)CCCC[C@@H](C(N)=O)NC(=O)[C@H](Cc2ccc(O)cc2)NC(=O)[C@@H]2CCCN2C(=O)[C@H](Cc2c[nH]cn2)NC1=O (H-[Pra]WAHPY[Lys(N3)]-NH2; triazole 1-7)
Activity [1]: Active

C[C@@H]1NC(=O)[C@@H]2CCCN2C(=O)[C@H](Cc2c[nH]c3ccccc23)NC(=O)[C@@H](N)Cc2cn(nn2)CCCC[C@@H](C(N)=O)NC(=O)[C@H](Cc2ccc(O)cc2)NC(=O)[C@@H]2CCCN2C1=O (H-[Pra]WPAPY[Lys(N3)]-NH2; triazole 1-7)
Activity [1]: Active

C[C@@H]1NC(=O)[C@H](Cc2c[nH]cn2)NC(=O)[C@@H]2CCCN2C(=O)[C@H](Cc2c[nH]c3ccccc23)NC(=O)[C@@H](N)Cc2cn(nn2)CCCC[C@@H](C(N)=O)NC(=O)[C@H](Cc2ccc(O)cc2)NC1=O (H-[Pra]WPHAY[Lys(N3)]-NH2; triazole 1-7)
Activity [1]: Active

C[C@@H]1NC(=O)[C@@H]2CCCN2C(=O)[C@H](Cc2c[nH]cn2)NC(=O)[C@@H]2CCCN2C(=O)[C@H](Cc2c[nH]c3ccccc23)NC(=O)[C@@H](N)Cc2cn(nn2)CCCC[C@@H](C(N)=O)NC1=O (H-[Pra]WPHPA[Lys(N3)]-NH2; triazole 1-7)
Activity [1]: Active

NC(=O)[C@@H]1CCCCn2cc(nn2)C[C@H](N)C(=O)N[C@@H](Cc2c[nH]c3ccccc23)C(=O)N2CCC[C@H]2C(=O)N[C@@H](Cc2c[nH]cn2)C(=O)N2CCC[C@H]2C(=O)N[C@@H](Cc2ccc(O)cc2)C(=O)N1 (H-[Pra]WPHPY[Lys(N3)]-NH2; triazole 1-7)
Activity [2]: inactive
inhibition [3]: inactive
Activity [4]: Active
Activity [5]: Active
inhibition [6]: Active
inhibition [7]: Active
inhibition [8]: Active
inhibition [9]: inactive
inhibition [10]: Dose-dependent effect
inhibition [11]: Dose-dependent effect

NCCCC[C@H](NC(=O)[C@H](Cc1ccc(O)cc1)NC(=O)[C@@H]1CCCN1C(=O)[C@H](Cc1c[nH]cn1)NC(=O)[C@@H]1CCCN1C(=O)[C@H](Cc1c[nH]c2ccccc12)NC(=O)[C@@H](N)Cc1c[nH]nn1)C(N)=O (H-[X1]WPHPYK-NH2)
inhibition [8]: inactive

CCN(CC)c1ccc2c(-c3ccccc3C(=O)N(C)CCCC(=O)N[C@H]3Cc4cn(nn4)CCCC[C@@H](C(N)=O)NC(=O)[C@H](Cc4ccc(O)cc4)NC(=O)[C@@H]4CCCN4C(=O)[C@H](Cc4c[nH]cn4)NC(=O)[C@@H]4CCCN4C(=O)[C@H](Cc4c[nH]c5ccccc45)NC3=O)c3ccc(=[N+](CC)CC)cc-3oc2c1 (RhodamineB-[NMeGABA][Pra]WPHPY[Lys(N3)]-NH2; triazole 2-8)
Kd [12]: 280 nM
Activity [1]: Active
